Rows were chosen to be rich in hits. Some 1.9% of all compounds tested hit in one or more screens of this group.
MBD2 inh = inhibitors of human MBD2 binding to methylated oligonucleotide | AID 686964 | 0.31% of 370,000 active | inhibition, % at 4.4 µM | TR-FRET; in the data active = inhibition above about 13%
UHRF1 MBD2 ctr = human UHRF1 methylated DNA binding inhibitors | Q96T88 | UHRF1 binding to methylated oligo, TR-FRET | inhibition, % at 4.4 µM | 0.75% of 370,000 active; in the data active = inhibition above about 21%;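 note: UHRF1 SRA domain binding a hemimethylated CpG hairpin DNA probe; 0% = median of test compound wells and 100% = reference inhibitor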
LEDGF integ inh = blocks HIV-1 LEDGF/p75-dependent DNA integration; TR-FRET IN-LEDGF/p75 DNA integration, Eu/Cy5; inhibition, % at 3.7 µM; 0.64% of 370,000 active; AID 743269;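 active = inhibition above the screen-wide mean plus 3 SD, cut at about 13% in these data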;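 note: signal is the Cy5 over europium emission ratio at 671 and 618 nm; 0% = plate median of compound wells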
CASP6 VEID inh = inhibitors of human caspase-6 | purified caspase-6, Z-VEID-R110 cleavage fluorescence | inhibition, % at 12.5 µM | 0.53% of 350,000 active | P55212;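 active = mean inhibition across replicates at least about 35%, with every replicate also reaching that limit, limit read from the data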;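 note: 0% = median of neutral control wells and 100% = no fluorescence left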
Target sequence (P55212 24-179 limits assumed): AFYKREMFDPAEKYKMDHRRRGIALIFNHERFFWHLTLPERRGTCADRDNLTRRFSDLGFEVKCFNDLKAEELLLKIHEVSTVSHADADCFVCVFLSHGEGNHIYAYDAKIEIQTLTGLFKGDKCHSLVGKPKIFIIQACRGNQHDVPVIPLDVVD
Target sequence (P55212 194-293 limits assumed): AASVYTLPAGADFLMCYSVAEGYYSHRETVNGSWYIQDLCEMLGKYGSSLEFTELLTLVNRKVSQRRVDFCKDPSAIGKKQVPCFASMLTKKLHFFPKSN
TDP2 inh = TDP2 (human) inhibition, absorbance primary screen; O95551; recombinant TDP2, T5PNP hydrolysis, p-nitrophenol absorbance 415 nm; inhibition, % at 12.8 µM; 0.34% of 370,000 active; AID 720702;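 active = inhibition above the mean of all tested compounds plus 3 SD, set per campaign, cut at about 25% in these data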;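 note: 0% = DMSO with enzyme and 100% = buffer with substrate but no TDP2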
Target sequence (O95551 whole entry, looked up): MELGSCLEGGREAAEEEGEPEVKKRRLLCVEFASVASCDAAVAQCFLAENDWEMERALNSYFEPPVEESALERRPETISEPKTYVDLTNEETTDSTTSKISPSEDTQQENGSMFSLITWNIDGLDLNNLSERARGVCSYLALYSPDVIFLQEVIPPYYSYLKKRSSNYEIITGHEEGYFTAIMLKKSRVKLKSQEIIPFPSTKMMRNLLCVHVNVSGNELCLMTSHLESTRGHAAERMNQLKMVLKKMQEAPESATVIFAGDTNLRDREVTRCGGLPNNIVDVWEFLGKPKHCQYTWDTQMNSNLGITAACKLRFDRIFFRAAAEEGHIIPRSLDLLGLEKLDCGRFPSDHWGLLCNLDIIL
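System – recombinant human TDP2 · Quantity – TDP2 enzyme at 120 nM final · Doses – single concentration, 12.8 µM nominal, with 1% DMSO · Incubation – 2 h at 37 °C · Measured by – epi absorbance of p-nitrophenol freed from T5PNP by hydrolysis · Read-out – % inhibition relative to enzyme-containing and enzyme-free wells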
NSD2 HMT inh = NSD2 (human) methyltransferase inhibition; O96028; NSD2 peptide methylation, AlphaScreen, 120 min; inhibition, % at 12.5 µM; 0.54% of 310,000 active; AID 743445; in the data active = inhibition above about 50%
* marks the source's active call; other numbers are inactive results; nt = no result given; ! = not active in a repeat.

SMILES	MBD2 inh	UHRF1 MBD2 ctr	LEDGF integ inh	CASP6 VEID inh	TDP2 inh	NSD2 HMT inh
C[C@H]1CN([C@@H](C)CO)C(=O)c2cc(C3=CCCC3)cnc2O[C@@H]1CN(C)C(=O)c1ccc2c(c1)OCO2	nt	nt	nt	1	nt	nt
C[C@H]1CN([C@@H](C)CO)C(=O)Cc2cc(NC(=O)NC3CCCCC3)ccc2O[C@@H]1CN(C)C	nt	nt	nt	1	nt	nt
Cc1ccc(S(=O)(=O)N2CCCCC2)cc1C(=O)OCC(=O)NC(=O)NC12CC3CC(CC(C3)C1)C2	-5	45*	1	nt	-4	-2
N=C1/C(=C/c2ccc(-c3cccc(C(=O)O)c3)o2)C(=O)N=C2SC(CC(=O)N3CCOCC3)=NN12	6	19	5	31	16	84*
O=C(O)C1Nc2c(O)cc(Cl)c([N+](=O)[O-])c2C2C=CCC12 (stereo not drawn)	63*	93*	72*	98*	17	nt
O=C1c2c(O)cc(O)cc2O[C@H](c2ccc(O)cc2)[C@H]1O	-7	1	4	-6	-4	nt
CC1(C)CC(=O)C2=C(C1)N(CC1CCCO1)C(=O)NC2(C(F)(F)F)C(F)(F)F (stereo not drawn)	11	23*	0	-1	-3	-2
CO[C@@H]1CN(C)C(=O)c2cc(NC(=O)c3nc4ccccc4s3)ccc2OC[C@H](C)N(Cc2ccncc2)C[C@@H]1C	nt	nt	nt	-4	nt	nt
Cc1ccc(-c2c[n+](CC(=O)Nc3ccc(C)cc3C)c3n2CCC3)cc1	0	37*	-4	1	-5	4
O=c1ccc(-c2ccc([N+](=O)[O-])cc2)nn1-c1ccccc1	9	16	-1	-2	13	-2
COC(=O)c1n[nH]nc1-c1ccccc1	2	22*	0	nt	4	35
NC(=O)N[C@@H](Cc1c[nH]c2ccccc12)C(=O)OCC(=O)N1CCCCC1	2	24*	-5	-1	2	-2
COC(=O)c1ccc(N2NC(=O)/C(=C/c3ccc(-c4ccc(Cl)c(C(=O)O)c4)o3)C2=O)cc1	9	39*	11	58*	-4	-2
Cc1ccc(S(=O)(=O)N2CCCCC2)c2nsnc12	9	24*	2	0	9	-4
CN(c1cccc(NC(=O)c2ccc(N(C)S(=O)(=O)c3ccccc3)cc2)c1)S(C)(=O)=O	-5	0	1	3	-9	-1
C[C@@H]1CN([C@H](C)CO)C(=O)Cc2cc(NC(=O)C3CC3)ccc2O[C@@H]1CN(C)C(=O)Nc1ccc2c(c1)OCO2	nt	nt	nt	-2	nt	nt
CCOC(=O)c1c(NC(=O)C2CC2)sc2c1CC(C)(C)OC2	1	0	1	-3	15	-5
C[C@@H]1CN([C@@H](C)CO)C(=O)c2cccc(NC(=O)Nc3ccc(F)cc3)c2O[C@@H]1CN(C)C(=O)Nc1ccc(C(F)(F)F)cc1	nt	nt	nt	-1	nt	nt
O=C(c1ccccc1)N1C[C@@H]2[C@H](c3ccccc31)[C@@H](CO)N2C(=O)Nc1ccccc1Cl	nt	nt	nt	3	nt	nt
COc1ccc(S(=O)(=O)N(C)C[C@H]2Oc3ccc(N(C)C)cc3CC(=O)N([C@@H](C)CO)C[C@H]2C)cc1	nt	nt	nt	-1	nt	nt
CCOC(=O)N1CCN(C(C(=O)NC2CCCC2)C(C)C)CC1 (stereo not drawn)	-1	3	-2	38*	-6	nt
O=C(CNc1ccc(Br)cc1)Nc1cccc(S(=O)(=O)N2CCCC2)c1	6	11	-2	1	-2	-4
CCCCC[C@@H](/C=C/C1C(=O)C=C[C@H]1C/C=C\CCCC(=O)O)OC(C)=O (stereo partly drawn)	-6	0	3	48*	4	nt
Cc1ccc(S(=O)(=O)NCc2ccccn2)cc1C	3	23*	0	-3	4	0
C=CCn1c(SCC(N)=O)nnc1-c1cnccn1	0	74*	7	-4	-4	0
SMILES	MBD2 inh	UHRF1 MBD2 ctr	LEDGF integ inh	CASP6 VEID inh	TDP2 inh	NSD2 HMT inh
O=C(NC1CCCCC1)C(c1ccc(Cl)cc1)N(C(=O)c1cnccn1)c1ccc2c(c1)OCO2 (stereo not drawn)	11	22*	-1	nt	0	-1
CC1CCCC(NC(=O)COC(=O)c2cc(S(=O)(=O)N3CCOCC3)ccc2F)C1C (stereo not drawn)	-5	3	2	0	3	-1
COC(=O)c1ccc2nc(-c3cccc(Cl)c3)c(Cc3ccsc3)n2c1	9	22*	-2	3	3	nt
C#CCn1c2ccccc2c2nc3ccccc3nc21	0	23*	-2	0	1	0
O=C1CNC[C@H]2[C@@H](c3ccc(C#CC4CCCCC4)cc3)[C@@H](CO)N12	nt	nt	nt	3	nt	nt
O=C(Nc1ccc(S(=O)(=O)Nc2ncccn2)cc1)c1ccc(S(=O)(=O)N2CCCC2)cc1	1	0	4	1	5	3
NC(=S)Nc1cccc2cnccc12	4	-5	0	nt	-7	-1
CN(C)C(=O)C[C@H]1CC[C@H]2[C@@H](COC[C@@H](O)CN2CC2CCCC2)O1	nt	nt	nt	-1	nt	nt
CC1CCCN(C2=C(NS(=O)(=O)c3ccc(Br)cc3)C(=O)c3ccccc3C2=O)C1 (stereo not drawn)	-7	-1	2	0	20	15
CC(C)(C)OC(=O)N1CCC[C@@H]1C(=O)N1CCC[C@@H]1C(=O)NCc1ccccc1	15*	16	2	-1	11	nt
OC(CNC1CCCCC1)COCCOc1ccc(Br)cc1 (stereo not drawn)	1	1	0	47*	-4	-1
CC(C)NC(=O)Nc1ccc2c(c1)C(=O)N(C)[C@H]1CC[C@@H](CC(=O)NCC3CCCCC3)O[C@@H]1CO2	nt	nt	nt	4	nt	nt
COc1ccccc1OCc1ccc(C(=O)N(C)c2ccccc2)o1	4	25*	2	3	0	0
O=C(O)c1c[nH]c2c([N+](=O)[O-])cccc2c1=O	1	1	1	36*	1	2
C[C@H]1CN([C@@H](C)CO)C(=O)Cc2cc(NC(=O)Nc3ccccc3)ccc2O[C@@H]1CN(C)C(=O)NC1CCCCC1	nt	nt	nt	4	nt	nt
O=C(CCSc1ccccc1)Nc1ncccn1	-9	1	0	1	-5	-2
O=C(/C=C/c1cccs1)N1CCN(c2ccc(O)cc2)CC1	-2	-2	2	62*	0	6
CCN(C(=O)c1nn(-c2ccc(OC)cc2)c(=O)c2c1c1ccccc1n2C)c1ccc(OC)cc1	7	22*	-1	0	7	-1
O=C(CNC(=O)Cc1ccccc1)N=Nc1c(O)[nH]c2ccccc12	-10	-5	-3	1	-5	16
CCC(=O)Nc1ccc2c(c1)OC[C@H](C)N(CC1CCOCC1)C[C@H](C)[C@@H](OC)CN(C)C2=O	nt	nt	nt	1	nt	nt

From PubChem
